The source made the active and inactive calls.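 How the source made its calls: active means fitted curve climbs past 10% caspase activation, relative to the positive control, at or below the top valid tested dose; inactive means the rest, including activity in the opposite direction.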

We go through 12 molecules from PubChem BioAssay AID504353 (Broad Institute, 2011).

Tested on in one test: not listed separately
The test can be described thus: apoptosis induction in unprimed parental MEFs – cell-based, wild-type MEF, luminescence, dry powder, set 4, counter-screen for A1 inhibitor project, dose response (AID 504353). Conditions: wild-type MEF caspase-3/7 activation, CaspaseGlo luminescence, 3 h; at 35 µM (top of the series). An outline of the steps: (§1)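 Test system: Wild-type MEFs, not A1-dependent | Amount: 2500 cells per well | Medium: RPMI-1640, 10% FBS | Incubation: 3 h compound exposure, 37 °C | Measure: Caspase activation level from luminescent signal | Dosing: Pin-transferred compound | Measured by: CaspaseGlo luminescence after 1 h reagent incubation, room temperature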
As for `O=C(COc1ccc(Cl)cc1Cl)NNc1nc(N2CCOCC2)nc(N2CCOCC2)n1`, the caspase activation is 2.07% (inactive).

Consider `O=c1[nH]c2ccccc2c(Cl)c1[N+](=O)[O-]`, for which the caspase activation is -2.56% (inactive).

Consider `COc1ccc(CCNc2nc(N3CCOCC3)nc(N3CCOCC3)n2)cc1OC`, for which the caspase activation was 0.427% (inactive).

With `Cc1ccc(Sc2c(Sc3ccc(C)cc3)c3ccccc3n(C)c2=O)cc1`, the caspase activation is -0.533% (inactive).

Consider `COCCn1c(=O)c(Sc2ccc(C)cc2)c(Sc2ccc(C)cc2)c2ccccc21`, for which the caspase activation was 0.618% (inactive).

In the case of `CCn1c(=O)c([N+](=O)[O-])c(Sc2ccc(C)cc2)c2ccccc21`, the caspase activation is 0.55% (inactive).

Consider `C/C(=N\Nc1nc(N2CCCCC2)nc(N2CCCCC2)n1)c1ccc(F)cc1`, for which the caspase activation is 0.729% (inactive).

The subject of the next test is wild-type MEF caspase-3/7 activation, CaspaseGlo luminescence, 3 h. The description is as above.
Settings: not given
An outline of the steps: as §1
For `COCCn1c(=O)c([N+](=O)[O-])c(Sc2ccc(C)cc2)c2ccccc21`, the AC10 is 22 µM.

In the case of `Cc1ccc(Sc2c([N+](=O)[O-])c(=O)n(Cc3ccccc3)c3ccccc23)cc1`, the AC10 was 21.7 µM.

On to `Cn1c(=O)c([N+](=O)[O-])c(-n2cnc3ccccc32)c2ccccc21`, for which the AC10 is 26.1 µM.

Consider `Cn1c(=O)c([N+](=O)[O-])c(Cl)c2ccccc21`, for which the AC10 was 2.9 µM.

With `O=c1c([N+](=O)[O-])c(Cl)c2ccccc2n1Cc1ccccc1`, the AC10 was 3.93 µM.
